# From PubChem BioAssay
# SUMO1 PPI mod = alters human SUMO1 binding to SIM partners | AID 602429 | inhibition, % at 20 µM | P63165 | SUMO1 binding to a labelled peptide, TR-FRET, 1 h | hit rate 0.33% among 360,000; in the data active means inhibition above about 37%
# Target sequence (P63165 whole entry, looked up): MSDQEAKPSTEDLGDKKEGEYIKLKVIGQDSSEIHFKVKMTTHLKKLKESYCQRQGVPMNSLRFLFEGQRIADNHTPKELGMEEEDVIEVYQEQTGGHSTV
# Rpn11 inh = Rpn11 (human) deubiquitinase inhibition; O00487; human 26S proteasome, Ub4-pepOG fluorescence polarization; 20S core pre-blocked with epoxomicin; inhibition, % at 20 µM; hit rate 0.59% among 360,000; AID 588493;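 active means inhibition at 20 µM, scaled to each plate's controls, above about 33%, limit read from the data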
# MT1-MMP act inh = blocks activation of human MT1-MMP. P50281. HT1080 RFP-PRO-GFP cells, GFP/RFP ratio fluorescence, overnight; percent of plate control window, DMSO zero. GFP/RFP ratio change, % at 20 µM. hit rate 0.061% among 360,000;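 active means GFP/RFP ratio change of at least 30% with cell ATP level not reduced by more than half and red fluorescence within 50% of control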
#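 Test system: HT1080 RFP-PRO-GFP cells; Benchmarks: DMSO and RFP-L50D-GFP cell wells; Timing: cells overnight before dosing, compound overnight, 37 °C, 5% CO2; Compound: one 20 µM compound dose with 1% DMSO; Read-out: GFP/RFP fluorescence ratio.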
# DNMT1 inh = inhibitors of human DNMT1 | P26358 | DNMT1 molecular beacon, Hinp1I cleavage, fluorescence | inhibition (reported as % activation of signal), % at 10 µM | hit rate 0.83% among 360,000 | AID 588458; in the data active means inhibition above about 50%
# SKN-1 block = blocks SKN-1 activity in C. elegans | C. elegans VP596 Pgst-4::GFP/RFP ratio, acrylamide-induced, 24 h | hit rate 0.49% among 360,000 | AID 624304 | inhibition, % at 21.8 µM;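 active means interference check ratio from 0.5 to 1.5 plus GFP to RFP signal ratio inhibition reaching or exceeding a fixed threshold, cut at about 30% in these data, passing the limit was not always enough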
# CSN inh = CSN deneddylation inhibition; Purified CSN, SCF-Nedd8-OG deneddylation, fluorescence polarization; Q92905; AID 651999; inhibition, % at 12.5 µM; hit rate 0.38% among 360,000;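 active means pattern-corrected inhibition above about 35%, with an unprinted fluorescence ratio check between 0.5 and 1.5, limit read from the data, passing the limit was not always enough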;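 further: 0% = enzyme with substrate and 100% = substrate without enzyme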
# Target sequence (Q92905 whole entry, looked up, one chain of several): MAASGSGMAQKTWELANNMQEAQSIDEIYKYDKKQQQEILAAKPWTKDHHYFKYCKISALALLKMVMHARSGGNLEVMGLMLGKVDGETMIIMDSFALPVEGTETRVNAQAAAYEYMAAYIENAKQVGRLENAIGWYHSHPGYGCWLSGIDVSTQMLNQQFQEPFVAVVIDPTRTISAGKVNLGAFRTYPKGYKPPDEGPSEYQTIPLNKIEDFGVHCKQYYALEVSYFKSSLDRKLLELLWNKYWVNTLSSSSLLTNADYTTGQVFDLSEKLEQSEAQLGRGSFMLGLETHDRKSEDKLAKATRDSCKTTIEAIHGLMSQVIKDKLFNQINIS
#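 Test system: purified human Csn5 enzyme expressed in HEK293T cells. Amount: 0.24 nM enzyme. Reagent: SCFSkp2-Nedd8OG substrate at 10 nM final. Schedule: 90 min incubation of compound, enzyme and substrate at room temperature. Detection: fluorescence polarization. Read-out: % inhibition of substrate cleavage by Csn5.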
# Beacon interf DR = counter-screen for DNMT1 inhibitors: spectral interference, dose response. shares compounds with DNMT1 inh. molecular beacon fluorescence. IC50, µM. 200 tested, under 10 active; call rule not given here
# DNMT1 inh conf = DNMT1 inhibition confirmation, single concentration; shares compounds with DNMT1 inh; DNMT1 molecular beacon HinP1I cleavage, fluorescence; inhibition, % at 10 µM; hit rate 8% among 2,300;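 active means average inhibition of at least 30% in the single-concentration confirmation test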
# DNMT1 interf = shows spectral interference in the DNMT1 beacon assay; AID 602387; DNMT1 molecular beacon spectral interference counterscreen, fluorescence 485/520; activation (fluorescence interference), % at 10 µM; hit rate 1% among 2,300; shares compounds with DNMT1 inh;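 active means activation of at least 30% at 10 µM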;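 further: DNMT1 catalytic domain with a HinP1I cleavage step and a FAM/dabcyl DNA beacon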
# * hit, by the source's call; / = not tested or not shown. In the library only some 2.3% were active in any assay of this set; here they are far more common.
SMILES,SUMO1 PPI mod,Rpn11 inh,MT1-MMP act inh,DNMT1 inh,SKN-1 block,CSN inh,DNMT1 inh conf,DNMT1 interf,others
CN(CC(=O)Nc1cccc(F)c1)C(=O)c1cccc(-n2cccc2)c1,15,5,2,91*,-2,30,13,0,
Cc1ccc(/C=N/NC(=O)c2cc3c(ccc4ccccc43)o2)cc1[N+](=O)[O-],-8,3,-32,80*,-7,-3,-1,-7,
Cc1nc(NC(=O)c2ccco2)sc1-c1csc(Nc2ccc(Cl)cc2Cl)n1,12,13,5,63*,8,6,3,6,
Cc1cc2cc(CNC(=O)Nc3ccccc3)ccc2n1C,-6,0,41,54*,38*,-2,2,5,
Cc1cccc(OCCCC(=O)Nc2nnc(C3CCCO3)s2)c1C (stereo unspecified),-1,-6,-6,-6,-10,-3,/,/,
COC(=O)[C@]12CCCCC=C1N(CCC1=CCCCC1)C(=O)[C@H](CC(=O)NCCCCc1ccccc1)C2,2,/,-6,/,5,1,/,/,
O=C(Nc1ccc(Oc2ccccc2)cc1)c1csc(COCCO)n1,5,4,1,64*,-4,-2,1,3,
Cc1ccc(C(=O)CNc2ccc(Br)cc2)cc1,0,1,1,6,-22,3,/,/,
CC1(Oc2ccc3ccccc3c2)CCN(Cc2cccn2-c2nccs2)C1 (stereo unspecified),-3,-4,-4,3,15,-4,/,/,
CCOC(=O)/C=c1/s/c(=C/c2ccc3cc(OC)ccc3c2)c(=O)n1CC(=O)NCC1CCCO1 (stereo unspecified),-3,/,-17,54*,-9,24,2,-2,
Cc1nc(N2CCN(Cc3ccccc3)CC2)nc2c1CCC2,2,-5,0,1,1,1,/,/,
COc1ccc2c(c1)C(=NNC(=O)c1ccccn1)c1cc(OC)ccc1-2,10,8,-2,88*,-7,11,2,-3,
CC(C)NC(=O)N(C)C[C@H]1OCCCC[C@@H](C)Oc2ccc(N(C)C)cc2C(=O)N([C@H](C)CO)C[C@@H]1C,3,-6,3,-1,7,3,/,/,
COc1ccc(-c2nc3c(C(=O)NCCN(C)C)cccc3c3ccccc23)cc1,-30,-11,3,59*,4,-1,22,-1,
COc1ccc(/C=C(\C#N)C(=O)Nc2cc(C)c(Cl)cc2OC)cc1O,5,12,-7,70*,7,1,5,-2,
COc1ccc(-c2nc(CCNC(=O)c3ccco3)cs2)cc1OC,-4,10,-6,83*,10,5,0,1,
O=C(NC1CCCC1)N[C@@H]1CC[C@@H](CC(=O)N2CCOCC2)O[C@@H]1CO,4,/,0,/,8,-1,/,/,
COc1ccc(C(=O)Nc2cc(OC)c(NC(=O)Nc3ccccc3)cc2OC)cc1,4,8,9,-3,-19,0,/,/,
NC(=O)CC(NC(=O)Cc1ccc(Br)cc1)c1ccc(NC2CCCC2)c([N+](=O)[O-])c1 (stereo unspecified),-12,/,21,54*,11,27,3,2,
Cc1cc(NC(=O)/C(C#N)=C/c2ccc(-c3cccc(C(F)(F)F)c3)o2)n(-c2ccccc2)n1,-1,35,-2,-18,22,0,/,/,
CCc1nc2c(OCC(=O)c3ccc(Cl)cc3Cl)cccn2c1N(C=O)Cc1ccccc1,1,21,-4,-8,21,9,/,/,
Cc1ccc(C)c(-n2c(CNC(=O)c3ccco3)nnc2SCC(=O)Nc2nnc(C)s2)c1,2,4,3,0,8,4,/,/,
Cc1cc(C)c(S(=O)(=O)NCc2cccs2)cc1C,3,2,-3,1,-9,-3,/,/,
C=C1C(=O)OC2C1CCC(C)=C1C(=O)C3OC3(C)C12 (stereo unspecified),4,1,-6,72*,-3,6,8,7,
